# V-ATPase pHluor = alters yeast V-ATPase proton transport; S. cerevisiae, pHLuorin cytosolic pH fluorescence; response, % at 10 µM; 350,000 compounds, 0.37% hits; AID 504577; in the data active = response mostly above about 7.3%, no sharp cut-off; inactive = mostly below about 5.4%; note: actives read high
# GalR3 antagonist = antagonists of human GalR3 | O60755 | inhibition, % at 3 µM | AID 651719 | 360,000 compounds, 0.44% hits | HEK293 GalR3-CNG cAMP membrane potential fluorescence; galR3 body fused to GalR1 C-terminus;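 active = inhibition above the screen-wide average plus 3 SD, cut at about 13% in these data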;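 note: forskolin and galanin both at EC90 stimulate the cells; cAMP rise reported by CNG channel membrane potential dye signal; 0% = forskolin plus galanin with DMSO and 100% = forskolin alone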
# Target sequence (O60755 1-299 limits assumed): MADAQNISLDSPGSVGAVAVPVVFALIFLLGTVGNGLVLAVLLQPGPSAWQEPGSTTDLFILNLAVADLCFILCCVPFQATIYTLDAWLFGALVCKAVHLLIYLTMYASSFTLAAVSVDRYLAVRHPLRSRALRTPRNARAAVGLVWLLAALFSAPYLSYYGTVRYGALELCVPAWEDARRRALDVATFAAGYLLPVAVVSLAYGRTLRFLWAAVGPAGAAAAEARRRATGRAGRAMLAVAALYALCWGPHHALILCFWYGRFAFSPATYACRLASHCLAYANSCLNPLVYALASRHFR
# Env fusion inh = blocks HIV Env-driven cell-cell fusion; HeLa-JRFL Env/CEM21 cell fusion, luciferase; inhibition, % at 12.3 µM; 360,000 compounds, 1.1% hits; AID 651610;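 active = mean replicate inhibition score of at least 50 and every replicate individually at or above 50; inconclusive = only one of the two criteria met; inactive = mean below 50 and not all replicates reaching 50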;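 note: 0% = plate neutral controls and 100% = maraviroc near 300 nM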
# FXN GAA850 act = frataxin GAA850 promoter activation; HEK293 lucGAA850 FXN promoter luciferase reporter, 24 h; percent of 10 µM SAHA response; activation, % at 6 µM; 360,000 compounds, 0.56% hits; AID 540364;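 active = activation above the average of all compounds screened plus 3 SD, cutoff fixed separately per campaign, cut at about 7.5% in these data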;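 note: 0% = DMSO wells and 100% = 10 µM SAHA wells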
# NR2E3 ag-1 = activates human photoreceptor nuclear receptor NR2E3; Q9Y5X4; GST-NR2E3/biotin-RetCOR TR-FRET, 1536-well; inhibition of corepressor binding, % at 4.78 µM; 320,000 compounds, 0.12% hits; AID 2300;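 active = percent inhibition above the cutoff of mean plus 3 SD of all tested compounds, set per screening campaign, cut at about 20% in these data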;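 note: 0% = DMSO wells and 100% = biotin wells as full block of FRET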
# Target sequence (Q9Y5X4 whole entry, looked up): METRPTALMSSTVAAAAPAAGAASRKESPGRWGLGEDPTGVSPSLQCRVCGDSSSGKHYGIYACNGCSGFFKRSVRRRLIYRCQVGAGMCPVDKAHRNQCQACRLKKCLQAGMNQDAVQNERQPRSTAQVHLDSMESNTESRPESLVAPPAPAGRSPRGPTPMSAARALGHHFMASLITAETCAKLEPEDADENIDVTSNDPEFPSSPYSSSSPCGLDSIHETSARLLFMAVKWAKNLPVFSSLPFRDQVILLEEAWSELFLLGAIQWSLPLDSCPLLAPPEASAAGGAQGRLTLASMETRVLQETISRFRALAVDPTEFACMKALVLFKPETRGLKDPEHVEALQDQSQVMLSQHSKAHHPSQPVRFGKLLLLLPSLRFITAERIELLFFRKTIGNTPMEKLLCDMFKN
#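 Assay system: NR2E3–RetCOR corepressor complex. Quantity: 1.35 nM GST-NR2E3. Buffer or medium: pH 7.5 Tris-based buffer. Reagent: biotinylated RetCOR corepressor at 7 nM final. Schedule: 5 h at 4 °C. Detection: TR-FRET, emission read at 617 and 671 nm. Replicates: one well per compound, singlicate testing.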
# NR2E3 ag-2 = human photoreceptor-specific nuclear receptor agonism; Q9Y5X4; CHO-S Gal4-NCOR/VP16-NR2E3 two-hybrid, luciferase; inhibition of corepressor binding, % at 3.98 µM; 360,000 compounds, 0.35% hits;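 active = inhibition above the mean of all tested compounds plus 3 SD, cut at about 70% in these data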;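 note: 0% = DMSO with NR2E3 transfected cells and 100% = cells lacking NR2E3 construct; higher means lower luciferase signal from less NR2E3 corepressor binding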
# Active calls of the source: *; ? = inconclusive; . = not tested or not shown; ! = a repeat was not active; [ ] = another dose, or the depositor's remark. Most compounds without a hit are left out; they make up all but 2.2% or so of the library.
SMILES,V-ATPase pHluor,GalR3 antagonist,Env fusion inh,FXN GAA850 act,NR2E3 ag-1,NR2E3 ag-2
O=C(C[C@H]1CC[C@@H](NS(=O)(=O)c2ccc(F)cc2)[C@@H](CO)O1)NCCc1ccncc1,.,.,10[16.7 µM],.,.,.
CCCC(=O)NC(c1cccc([N+](=O)[O-])c1)c1ccc2cccnc2c1O (stereo not drawn),.,-5,92*,-5,.,-17
CC(C)[C@H](CN(N=O)[C@@H](Cc1ccccc1)CN(C)N=O)N(CCc1ccccc1)N=O,2,2,68*,4,-3,-6
CC(C)(C)n1nnnc1C(c1cccs1)N(Cc1cccnc1)Cc1ccco1 (stereo not drawn),4,-2,53*,1,1,-19
Cc1ccc(S(=O)(=O)N2CCCCC2)cc1C(=O)NCCC1=CCCCC1,-1,-2,73*,7,-1,-6
CCc1ccc(/C=C2\SC(=S)N(CCCC(=O)NC3=NCCS3)C2=O)cc1,0,-6,59*,-14,.,29
CC(C)C[C@H](NC(=O)c1nc[nH]c1C(=O)N[C@@H](CC(C)C)C(=O)OC(C)(C)C)C(=O)OC(C)(C)C,-7,0,70*,1,3,1
COc1ccccc1CNC(=O)C[C@H]1C[C@H]2c3cc(NS(C)(=O)=O)ccc3O[C@H]2[C@H](CO)O1,.,.,-3[16.7 µM],.,.,.
O=C(NC1CC(=O)N(c2ccccc2)C1)C(=O)c1c[nH]c2ccccc12 (stereo not drawn),-3,2,62*,-1,3,-10
COc1cccc(-n2c(SCC(=O)N3CCc4ccccc43)nnc2-c2c[nH]c3ccccc23)c1,-6,.,56*,0,-1,-33
C[C@@H]1CCCCO[C@@H](CN(C)Cc2ccc(C(=O)O)cc2)[C@H](C)CN([C@H](C)CO)C(=O)c2cc(NS(C)(=O)=O)ccc2O1,.,.,-27[16.7 µM],.,.,.
COc1ccccc1NC(=O)N[C@@H]1C=C[C@H](CC(=O)N[C@H](C)c2ccccc2)O[C@H]1CO,.,.,95*[16.7 µM],.,.,.
O=C(Nc1ccc(Oc2ccc(NC(=O)Nc3ccc([N+](=O)[O-])cc3)cc2)cc1)Nc1ccc([N+](=O)[O-])cc1,4,-10,60*,-3,-5,-5
CCNC(=O)[C@H]1[C@H](CO)[C@H]2Cn3c(ccc(-c4ccc(OC)cc4)c3=O)[C@@H]1N2CC1CC1,.,.,4[16.7 µM],.,.,.
CCN=c1scc(-c2ccc3c(c2)NC(=O)CO3)n1N=C1CCCC1,-5,-8,47,-2,3,12
COc1ccc(OC)c(C2=NOC(C(=O)NCC3CCCO3)C2)c1 (stereo not drawn),-4,.,.,0,-1,20
Oc1ccc(C[C@H]2CNC(=S)N2CC2CCCN2C[C@H](Cc2ccc(O)cc2)N2C[C@H](Cc3ccccc3)N(CC3CCCCCC3)C2=S)cc1 (stereo partly drawn),0,-5,61*,2,.,-1
C=C(C)C(=O)Nc1cccc(C2=NOC3(C2)C[C@@H](C(N)=O)N(C(=O)c2cc([N+](=O)[O-])cc([N+](=O)[O-])c2C)C3)c1 (stereo partly drawn),-3,-4,2,0,6,-7
Cc1noc(C)c1S(=O)(=O)N(C)C[C@@H]1Oc2ccc(NS(C)(=O)=O)cc2CC(=O)N([C@H](C)CO)C[C@H]1C,.,.,-12[16.7 µM],.,.,.
c1ccc2c(c1)ncn2-c1ncnc2sc3c(c12)CCCC3,1,-2,14,-2,1,-6
Clc1cccc(N2CCN(CCNc3nc4ccccc4n4cnnc34)CC2)c1,1,.,.,0,-4,-18
S=c1nc(Cc2ccc(Cl)cc2)[nH]c2ccccc12,-1,13*,0,3,14,23
CC1=CC2C(C(O)CC3(C)C2CC(C)C32OCOC23COCO3)C2(C)C/C(=C\O)C(=O)C=C12 (stereo not drawn),3,-7,113*,-3,.,2
CCC(=O)N(C)C[C@H]1Oc2ncc(Br)cc2C(=O)N([C@@H](C)CO)C[C@H]1C,.,.,-3[16.7 µM],.,.,.
CN(Cc1cccs1)c1ncnc2sccc12,3,-4,70*,4,0,32
SMILES,V-ATPase pHluor,GalR3 antagonist,Env fusion inh,FXN GAA850 act,NR2E3 ag-1,NR2E3 ag-2
N#CC1=C2SCN(Cc3ccccc3)CN2C(=O)CC1c1ccc2c(c1)OCO2 (stereo not drawn),-3,-3,-63,4,-1,-5
O=C(NCC(=O)N(c1ccccc1)C(C(=O)NC1CCCCC1)c1cccnc1)c1cccs1 (stereo not drawn),-2,2,56*,0,3,-16
O=C(C[C@@H]1C=C[C@@H](NC(=O)CN2CCOCC2)[C@@H](CO)O1)NCc1cccc(F)c1,.,.,-17[16.7 µM],.,.,.
Cc1ccc2c(c1)[C@H]1[C@H](CO2)[C@H](c2ccccc2)[C@]2(C)C(=O)N(CC3CCCO3)CC(=O)N12 (stereo partly drawn),-1,4,110*,7,.,-10
COc1ccc(NC(=O)N(C)C[C@H]2Oc3c(NC(=O)c4nc5ccccc5s4)cccc3C(=O)N([C@H](C)CO)C[C@@H]2C)cc1,.,.,9[16.7 µM],.,.,.
CCSc1nc(-c2ccccc2)nc(C(Cl)Cl)n1,1,-3,81*,-5,-3,-21
Cc1ccc(C2CC(=O)c3cnc(N4CCc5ccccc5C4)nc3C2)cc1 (stereo not drawn),7,-3,68*,0,-3,-22
CNc1cc(C)nc(-n2nc(C)cc2C)n1,4,0,.,0,-2,-14
C[C@@H]1CCCCO[C@@H](CN(C)Cc2ccccc2)[C@H](C)CN([C@@H](C)CO)C(=O)c2cc(N(C)C)ccc2O1,.,.,-19[16.7 µM],.,.,.
COc1ccc(-c2[nH]ncc2CNCCCSC)cc1F,14*,-4,11,-1,0,6
COC(=O)C1=C(N)Oc2cc(N(C)C)ccc2C1c1ccccc1OC (stereo not drawn),1,-9,61*,-5,-2,7
C/C=C/c1ccc2c(c1)O[C@H](CN(C)C(=O)CN(C)C)[C@@H](C)CN([C@H](C)CO)S2(=O)=O,.,.,-2[16.7 µM],.,.,.
C[C@@H]1CN([C@@H](C)CO)C(=O)Cc2cc(NC(=O)C3CC3)ccc2O[C@@H]1CN(C)S(=O)(=O)c1ccccc1,.,.,7[16.7 µM],.,.,.
Cc1ccc(C)c(N(C(=O)c2nsc(Cl)c2Cl)C(C(=O)NC2CCCC2)c2ccc(O)cc2)c1 (stereo not drawn),-3,-10,89*,-3,-3,3
CCCCCCN1CC(O)=C(c2nc3ccccc3[nH]2)C1=N,13*,-2,.,4,0,-70
NC(=O)c1ccccc1NC(=O)/C=C/C(=O)O,1,1,1,2,-3,-93

# Screens: PubChem BioAssay, several laboratories
